What all share (assay type): functional
The species entered for one test is Sus scrofa. Description: Relaxing effect determined by measuring inhibition of acetylcholine-induced contractions in pig coronary arteries. The method, boiled down: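 Pig coronary artery rings from slaughterhouse hearts, resting tension 2 g, isometric force recording. Control acetylcholine contraction repeated every 45 min for three or four cycles, with the last cycle as predrug value. Rising compound concentrations added 30 min before agonist; a solvent ring served as time control.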

The species entered for test [1] is Oryctolagus cuniculus. Briefly: Compound measured for hyperpolarization of smooth muscle cells of the rabbit main pulmonary artery at concentration 1 uM. The gist of the method:
(§1)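 Rabbit main pulmonary artery strips; intracellular glass microelectrode recording of smooth muscle membrane potential after 60 min equilibration. Baseline taken as potential reached with 1 µM noradrenaline. Bath medium exchanged for solutions of increasing compound concentration. At least four cells measured per concentration. Value is hyperpolarization (ΔmV) at the stated concentration, averaged over two preparations.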

Test [2] is filed under the species Oryctolagus cuniculus. Briefly: Compound measured for hyperpolarization of smooth muscle cells of the rabbit main pulmonary artery at concentration 100 uM. The gist of the method:
as §1

Test [3] is filed under the species Oryctolagus cuniculus. Briefly: Compound measured for hyperpolarization of smooth muscle cells of the rabbit main pulmonary artery at concentration 4 uM. The settings on record: in the assay text read “10 uM” for “4 uM”. The gist of the method: as §1
The species entered for test [4] is Oryctolagus cuniculus. Description: Compound measured for hyperpolarization of smooth muscle cells of the rabbit main pulmonary artery at concentration 0.1 uM. The gist of the method:
as §1

For test [5], the species on record is Oryctolagus cuniculus. Briefly: Drug concentration required to induce half maximal hyperpolarization in rabbit main pulmonary arteries. The gist of the method: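 Rabbit main pulmonary artery strips, 60 min equilibration, predepolarized with 1 µM noradrenaline. Membrane potential recorded intracellularly with glass microelectrodes in at least four cells per concentration while compound concentration was raised by bath exchange. EC50 is the concentration giving half-maximal hyperpolarization, taken from concentration/response curves.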

The species entered for test [6] is Oryctolagus cuniculus. Briefly: Relaxing effect by measuring inhibition of noradrenaline-induced contractions in rabbit main pulmonary arteries. The method, boiled down: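 Rabbit pulmonary artery rings 5 mm wide, resting tension 2 g, equilibrated 60–90 min, isometric force recording. Rings contracted with 0.7-1 µM noradrenaline (about 80% of maximal response). Once force was stable, compound added cumulatively in 0.5 log increments. IC50 (50% inhibition) determined graphically for each experiment and reported as geometric mean with 95% confidence limits.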

For test [7], the species on record is Oryctolagus cuniculus. Briefly: Compound measured for hyperpolarization of smooth muscle cells of the rabbit main pulmonary artery at concentration 3 uM. The method, boiled down: as §1
For test [8], the species on record is Oryctolagus cuniculus. Description: Compound measured for hyperpolarization of smooth muscle cells of the rabbit main pulmonary artery at concentration 10 uM. The method, boiled down: as §1

Take `C[C@H]1[C@H](n2ccccc2=O)c2cc(C#N)ccc2OC1(C)C`: the concentration for half-maximal inhibition (IC50) (in general, the concentration that inhibits the measured activity by half) in the test filed under Sus scrofa is greater than 100000 nM. Further, the “Delta mV” value in the test filed under Oryctolagus cuniculus [1] was 10.

`CC1(C)Oc2ccc(C#N)cc2[C@@H](n2nc(N)ccc2=O)[C@]1(C)O` yielded an IC50 in the test listed under Sus scrofa of 40000 nM. Also, in the test listed under Oryctolagus cuniculus [2], the “Delta mV” value is reported as 13.

Regarding `CC1(C)Oc2ccc(C#N)cc2[C@@H](N2CCCC2=O)[C@]1(C)O`, the IC50 in the test filed under Sus scrofa was 4000 nM. The “Delta mV” value in the test filed under Oryctolagus cuniculus [3] is 23.

Take `C[C@]1(O)[C@H](n2ccccc2=O)c2cc(C#N)ccc2OC12CCCCC2`: half-maximal inhibition in the test filed under Sus scrofa (IC50) was put at 20000 nM. The “Delta mV” value in the test filed under Oryctolagus cuniculus [2] stood at 3.

In the test listed under Sus scrofa, `Cn1nc(O[C@@H]2c3cc(C#N)ccc3OC(C)(C)[C@@]2(C)O)ccc1=O` showed an IC50 of 30 nM. Also, the “Delta mV” value in the test filed under Oryctolagus cuniculus [4] came out at 24.

As to `CC1(C)Oc2ccc(C#N)cc2[C@@H](Oc2ccnc(O)c2)[C@]1(C)O`, in the test listed under Sus scrofa, the IC50 was 4 nM. Further, in the test filed under Oryctolagus cuniculus [4], the “Delta mV” value is on record as 35.

Molecule `CC1(C)Oc2ccc([N+](=O)[O-])cc2[C@@H](Oc2ccc(=O)[nH]n2)[C@]1(C)O` yielded an IC50 in the test filed under Sus scrofa of 20 nM. Moreover, in the test listed under Oryctolagus cuniculus [4], the “Delta mV” value amounted to 24.

As for `Cn1nc(N[C@@H]2c3cc(C#N)ccc3OC(C)(C)[C@@]2(C)O)ccc1=O`, the IC50 in the test filed under Sus scrofa came out at 20 nM. Besides, the “Delta mV” value in the test filed under Oryctolagus cuniculus [4] is on record as 34.

In turn, `CC1=C(N2CCCC2=O)c2cc(C#N)ccc2OC1(C)C` gave an IC50 in the test listed under Sus scrofa greater than 100000 nM. Further, the “Delta mV” value in the test filed under Oryctolagus cuniculus [2] was determined as 29.

As for `C[C@]1(O)[C@H](Oc2ccc(=O)[nH]n2)c2cc(C#N)ccc2OC12CCCCC2`, the IC50 in the test listed under Sus scrofa came to 80000 nM. The “Delta mV” value in the test filed under Oryctolagus cuniculus [2] was 26.

On to `CC1(C)C=C(n2ccccc2=O)c2cc(C#N)ccc2O1` [BIMAKALIM], for which the IC50 in the test listed under Sus scrofa is 50 nM; in the test filed under Oryctolagus cuniculus [6] it was 57 nM. A half-maximal response in the test filed under Oryctolagus cuniculus [5] (EC50) required 27 nM. In addition, in the test listed under Oryctolagus cuniculus [4], the “Delta mV” value is 23.

The molecule `CCn1nc(O[C@@H]2c3cc(C#N)ccc3OC(C)(C)[C@@]2(C)O)ccc1=O` gave an IC50 in the test listed under Sus scrofa of 7 nM. The “Delta mV” value in the test filed under Oryctolagus cuniculus [4] turned out to be 22.

Take `CC1(C)Oc2ccc(C#N)cc2[C@@H](n2ccccc2=O)[C@@H]1O`: in the test listed under Oryctolagus cuniculus [5], the response was half-maximal at 105 nM (EC50). Also, in the test listed under Oryctolagus cuniculus [6], half-maximal inhibition (IC50) required 174 nM. Further, the “Delta mV” value in the test filed under Oryctolagus cuniculus [1] is 34.

`CC1(C)Oc2ccc(C#N)cc2[C@H](Oc2ccc(=O)[nH]n2)[C@@]1(C)O`: the “Delta mV” value in the test listed under Oryctolagus cuniculus [2] stood at 20.

In the test filed under Sus scrofa, `CC1(C)Oc2ccc(C#N)cc2[C@@H](Oc2ccccn2)[C@]1(C)O` gave an IC50 of 6000 nM. In addition, the “Delta mV” value in the test listed under Oryctolagus cuniculus [2] is on record as 25.

Turning to `CC1(C)Oc2ccc(C#N)cc2[C@@H](Oc2ccc(=O)[nH]n2)[C@@]1(O)CO`, the IC50 in the test filed under Sus scrofa was 700 nM. Moreover, the “Delta mV” value in the test filed under Oryctolagus cuniculus [7] is 32.

In the test filed under Sus scrofa, `CC1(C)Oc2ccc(C#N)cc2[C@@H](Oc2ccc(=O)[nH]n2)[C@@]1(O)Cc1ccccc1` displayed a half-maximal inhibitory concentration (IC50) greater than 100000 nM. Also, the “Delta mV” value in the test filed under Oryctolagus cuniculus [2] came to 6.

`CC1(C)Oc2ccc(C#N)cc2C(N2CCCC2=O)C1O` (stereo unspecified) [CROMAKALIM]: the IC50 in the test filed under Sus scrofa stood at 700 nM; in the test listed under Oryctolagus cuniculus [6], 420 nM. In addition, the EC50 (commonly the midpoint of the concentration-response curve) in the test listed under Oryctolagus cuniculus [5] came to 263 nM. Further, the “Delta mV” value in the test listed under Oryctolagus cuniculus [7] stood at 28.

As for `CC1(C)Oc2ccc(C#N)cc2[C@@H](Oc2ccc(=O)[nH]n2)[C@]1(C)O`, the IC50 in the test filed under Sus scrofa was 6 nM; in the test listed under Oryctolagus cuniculus [6], 2 nM. Besides, in the test filed under Oryctolagus cuniculus [5], the EC50 came to 3 nM. Moreover, the “Delta mV” value in the test listed under Oryctolagus cuniculus [4] turned out to be 29.

With `CC1(C)Oc2ccc(C#N)cc2[C@@H](Nn2ccccc2=O)[C@]1(C)O`, the IC50 in the test filed under Sus scrofa was greater than 100000 nM. For the same molecule, the “Delta mV” value in the test filed under Oryctolagus cuniculus [2] amounted to 12.

For the molecule `CC1(C)Oc2ccc(C#N)cc2[C@]2(n3ccccc3=O)O[C@]12C`, in the test listed under Sus scrofa, the IC50 was greater than 100000 nM. In the test listed under Oryctolagus cuniculus [2], the “Delta mV” value is given as 10.

In the case of `CCOC[C@]1(O)[C@H](Oc2ccc(=O)[nH]n2)c2cc(C#N)ccc2OC1(C)C`, the midpoint of inhibition in the test listed under Sus scrofa, the IC50, lay at 50000 nM. Also, the “Delta mV” value in the test listed under Oryctolagus cuniculus [2] turned out to be 12.

`CC1(C)Oc2ccc(C#N)cc2[C@@H](Oc2ccc(=O)[nH]n2)[C@@]1(O)COCc1ccccc1` displayed an IC50 in the test filed under Sus scrofa greater than 100000 nM. Besides, in the test filed under Oryctolagus cuniculus [2], the “Delta mV” value came out at 16.

The molecule `CC1(C)Oc2ccc(C#N)cc2[C@@H](On2ccccc2=O)[C@]1(C)O` showed an IC50 in the test listed under Sus scrofa greater than 100000 nM. The “Delta mV” value in the test listed under Oryctolagus cuniculus [2] is on record as 21.

In the case of `CC1(C)Oc2ccc(C#N)cc2[C@@H](n2ccccc2=O)[C@]1(C)O`, in the test filed under Sus scrofa, the IC50 was greater than 100000 nM. Further, the “Delta mV” value in the test listed under Oryctolagus cuniculus [2] was 19.

For the molecule `Cn1nc(O[C@@H]2c3cc(C#N)ccc3OC(C)(C)[C@H]2O)ccc1=O`, the values for the IC50 in the test filed under Sus scrofa and in the test listed under Oryctolagus cuniculus [6] were 50 nM and 26 nM, respectively. The molecule further came in with an EC50 in the test filed under Oryctolagus cuniculus [5] of 11 nM. Further, in the test filed under Oryctolagus cuniculus [4], the “Delta mV” value is recorded as 29.

Molecule `CC1=C(n2ccccc2=O)c2cc(C#N)ccc2OC1(C)C` came in with an IC50 in the test filed under Sus scrofa of 5000 nM. In the test listed under Oryctolagus cuniculus [2], the “Delta mV” value came out at 29.

`CC1(C)Oc2ccc([N+](=O)[O-])cc2[C@@H](n2ccccc2=O)[C@]1(C)O`: the midpoint of inhibition in the test listed under Sus scrofa, the IC50, lay at 20000 nM. In addition, the “Delta mV” value in the test listed under Oryctolagus cuniculus [8] was 22.

Regarding `CC1(C)Oc2ccc(C#N)cc2[C@@H](OC2=CC(=O)CC2)[C@]1(C)O`, the IC50 in the test filed under Sus scrofa was 20 nM. Besides, in the test listed under Oryctolagus cuniculus [1], the “Delta mV” value amounted to 25.

The values are drawn from ChEMBL document CHEMBL1125774, “3-Methyl-2H-1-benzopyran potassium channel activators” (J Med Chem, 1991).
